Screening results deposited in PubChem by several laboratories.
In the library only some 11% were active in any assay of this set; here they are far more common.
M1 antagonist – M1 muscarinic receptor (rat) antagonism; CHO-M1 cells, Fluo-4 calcium, ACh EC80 antagonist mode; active compounds read low; B-score at 10 µM; actives 3.4% (n = 64,000);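 active = calcium fluorescence response, raw or row-and-column corrected B-score, differing from the plate sample mean either way at a set confidence level, mostly lower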
D1 mod – allosteric modulators of human D1 dopamine receptor. P21728. HEK293 D1, CRE-luciferase, dopamine EC30 potentiation; actives deviate in either direction. B-score at 10 µM. actives 5.9% (n = 58,000). AID 641;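 active = luminescence count or its row- and column-corrected plate score outside the 99.7% band of the plate's sample wells, on either side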
TNAP act mid DEA – human TNAP activation, intermediate phosphate acceptor. P05186. purified TNAP, CDP-star luminescence, 100 mM DEA, 30 min; active compounds read high; scale: 0 levamisole-inhibited, 1 vehicle-only enzyme. activation factor at 20 µM. 64,000 tested, under 10 active. AID 813;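 active = activation factor of at least 2 at 20 µM, relative to controls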
Target sequence (P05186 whole entry, looked up): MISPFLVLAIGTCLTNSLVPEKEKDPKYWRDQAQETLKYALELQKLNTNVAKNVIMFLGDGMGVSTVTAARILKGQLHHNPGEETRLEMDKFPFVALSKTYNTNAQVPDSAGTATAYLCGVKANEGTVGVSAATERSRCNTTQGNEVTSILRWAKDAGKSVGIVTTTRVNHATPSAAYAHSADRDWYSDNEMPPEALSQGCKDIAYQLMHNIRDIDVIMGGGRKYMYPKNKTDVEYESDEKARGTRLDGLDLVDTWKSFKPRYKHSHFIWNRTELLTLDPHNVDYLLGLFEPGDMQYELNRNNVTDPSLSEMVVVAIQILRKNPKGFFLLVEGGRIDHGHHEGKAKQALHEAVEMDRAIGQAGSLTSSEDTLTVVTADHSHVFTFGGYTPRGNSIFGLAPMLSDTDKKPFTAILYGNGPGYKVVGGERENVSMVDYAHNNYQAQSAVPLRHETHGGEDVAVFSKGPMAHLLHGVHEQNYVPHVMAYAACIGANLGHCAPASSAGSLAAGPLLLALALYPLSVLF
S1P1 ag pot – S1P1 (human) agonism or agonism potentiation | P21453 | S1P1 CRE-bla cells, forskolin, beta-lactamase FRET, potentiator mode; S1P1 agonist co-added at EC20, 2 nM; 100% = saturating reference agonist, 0% = basal | activation, % at 9.5 µM | actives 0.57% (n = 56,000);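 active = activation above a cutoff set at the mean activation of all tested compounds plus 3 SD, cut at about 54% in these data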;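 note: forskolin at 4 µM as EC80 and the EC20 agonist is SEW2871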
M1 ag – M1 muscarinic receptor agonism | AID 626 | B-score at 10 µM | CHO-M1 cells, Fluo-4 calcium fluorescence, agonist mode; active compounds read high | actives 3% (n = 64,000);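 active = fluorescence rise, raw or as B-score row- and column-corrected plate score, outside the 99.7% band of its plate's samples, either direction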
S1P3 ag – activates the human S1P3 receptor | S1P3 NFAT-BLA reporter cells, agonism, FRET ratio; relative to 1 µM S1P, basal subtracted | activation, % at 4.5 µM | actives 0.1% (n = 60,000) | AID 373;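 active = activation above the screen-wide mean plus 3 SD, cut at about 4.5% in these data, passing the limit was not always enough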
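Assay system: stable CHO line with human S1P3, Gα16, NFAT-BLA reporter; Detection: FRET β-lactamase substrate fluorescence, excitation 405 nm, 460/535 nm emission ratio, background-subtracted; Read-out: percent activation versus median 1 µM S1P response, basal-subtracted, per plate; Incubation: cells plated overnight, compound 4 h 37 °C, substrate 2 h RT.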
D1 PAM confirm – confirmation of human D1 dopamine receptor allosteric modulators; AID 642; HEK293 D1 CRE-luciferase, dopamine EC30 potentiation; active compounds read high; shares compounds with D1 mod; luminescence at 10 µM; actives 88% (n = 2,200);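 active = luminescence in either of two replicates above the same-plate mean plus 3 SD of the low-dose dopamine control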
D1 no dopamine – secondary test of D1 modulators: activity without dopamine; HEK293 D1 CRE-luciferase, luminescence, no dopamine; active compounds read high; AID 646; luminescence at 10 µM; shares compounds with D1 mod; actives 0.8% (n = 1,900); in the data active = luminescence above about 3900
Isoprot counter – isoproterenol response counter-screen activity for D1 modulators | shares compounds with D1 mod | HEK293 D1 CRE-luciferase, isoproterenol EC30 counter-screen; active compounds read high | luminescence at 10 µM | actives 63% (n = 2,200);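 active = luminescence in either replicate above plate mean of wells with a partly effective reference agonist dose plus 3 SD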;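 note: isoproterenol raises cAMP through native beta-adrenoceptor Gs so signal bypasses D1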
Hits are given with their value; i = inactive; nt = not tested or not shown.

SMILES	M1 antagonist	D1 mod	TNAP act mid DEA	S1P1 ag pot	M1 ag	S1P3 ag	D1 PAM confirm	D1 no dopamine	Isoprot counter
C=C(C)CSc1nc2c(cc1C#N)CCC2	i	5	i	nt	i	nt	8952	i	i
Clc1ccccc1Cn1nnc2c(NCC3CC3)ncnc21	i	2.8	i	i	i	i	6104	i	3312
CNc1nc(C)c(C#N)c(-c2ccccc2)c1C(C)=O	i	5.8	i	i	i	i	12136	i	i
CCCCCNC(=O)C(C#N)c1nc2ccccc2nc1N1CC(C)OC(C)C1 (stereo not given)	i	nt	i	i	i	i	nt	nt	nt
CC(C)CCSc1nc2c(c(=O)[nH]c(=O)n2C)n1CCc1ccccc1	i	2.6	nt	i	i	i	15840	i	4020
COc1ccc(Cc2nnc(NC(=O)Cc3cccs3)s2)cc1OC	i	17	nt	i	i	i	27116	i	4196
CCOC(=O)c1ccc2[nH]c(C)c(CCC(C)=O)c(=O)c2c1	i	i	i	i	i	i	nt	nt	nt
COc1ccc(CSc2n[nH]c(C)n2)cc1Br	i	6.5	i	nt	i	nt	10580	nt	2984
CCc1ccc(C2=Nn3c(nnc3-c3cccs3)SC2)cc1	i	8.8	i	i	i	i	6272	i	i
COc1ccc(-c2cc(C(F)(F)F)n3nc(C)cc3n2)cc1	i	12	i	i	i	i	9368	i	3348
COc1ccc2c(CC(=O)Nc3ccc(OC)c(NS(=O)(=O)c4ccc(F)cc4)c3)coc2c1	i	i	i	i	i	i	nt	nt	nt
COC(=O)CN(c1ccccc1F)S(=O)(=O)c1ccccc1	i	i	i	i	i	i	nt	nt	nt
OC[C@H]1O[C@@H](n2cnc3c(NC4CCCC4)ncnc32)[C@H](O)[C@@H]1O	i	5.5	i	i	i	i	7504	i	5496
c1cnc2c(SCc3ccc(-c4nnco4)cc3)cccc2c1	i	5.3	i	i	i	i	8332	nt	3088
Cc1ccc(CC(=O)N2CCC(c3nc4c(nnn4Cc4ccccc4)c(=O)[nH]3)CC2)cc1	i	4.9	i	i	i	i	i	i	i
CC(C)OC(=O)C1C(=O)CC(C)(O)C(C(=O)OC(C)C)C1c1cccc(O)c1 (stereo not given)	i	i	i	i	i	i	nt	nt	nt
CCCCn1c2c(c(=O)n(C)c1=O)C(c1ccc(OC)cc1)N1CCCCCC1=N2 (stereo not given)	i	i	nt	i	i	i	nt	nt	nt
CCOC(=O)c1cc(-c2ccccc2)sc1N	i	12	i	nt	i	i	19816	i	3836
CCOC(=O)c1cc2cc(F)ccc2nc1C	i	10	i	i	i	i	12456	i	4064
N#CC(C(=O)OC1CCCCC1)c1nc2ccccc2nc1N1CCCCC1 (stereo not given)	i	i	i	i	i	i	nt	nt	nt
CCOc1ccc(NC(=O)Cn2nnc(C(=O)NCc3ccccc3OC)c2N)cc1	i	4.29	i	i	i	i	i	i	i
CCCn1nc(NC(=O)c2ccncc2)c2cc3ccccc3nc21	i	8.4	i	i	i	i	12660	nt	2876
O=C(COc1ccccc1)Nc1ccccc1N1CCCCC1	i	3.4	i	i	i	i	i	nt	i
CCOc1ccc(OCC)c2sc(C)nc12	i	11	i	i	i	i	20256	i	3568
COc1cccc(-c2nc(NCC3CCCO3)c3ccccc3n2)c1O (stereo not given)	i	nt	i	i	i	i	nt	nt	nt
SMILES	M1 antagonist	D1 mod	TNAP act mid DEA	S1P1 ag pot	M1 ag	S1P3 ag	D1 PAM confirm	D1 no dopamine	Isoprot counter
N#Cc1nc(-c2ccccc2Cl)oc1N1CCOCC1	i	4.83	i	i	i	i	7844	i	i
O=C1COc2ccc(C(=O)c3ccccc3)cc2CN1	i	4.7	i	i	i	i	5740	i	i
Cc1ccc2c(CC(=O)Nc3sccc3C(N)=O)coc2c1	i	i	i	i	i	i	nt	nt	nt
Cn1c(CCNC(=O)c2ccco2)nc2cc(NS(=O)(=O)c3ccc(Cl)cc3)ccc21	i	i	i	i	i	i	nt	nt	nt
CCn1nnc(-c2ccccc2NC(=O)c2cc(OC)cc(OC)c2)n1	i	i	i	i	i	i	nt	nt	nt
COC(=O)CSc1nc2sc(C)c(C)c2c(=O)n1C	i	6.1	i	i	i	i	7584	i	2964
Cc1cccc(-c2nnc3n2N=C(c2ccccc2Br)CS3)c1	i	8.1	i	i	i	i	17404	i	6836
OC(CN1CCOCC1)CN1CCOCC1	i	2.63	i	i	i	i	i	i	i
O=C(CC1Oc2ccccc2NC1=O)NC1CCCC1 (stereo not given)	i	i	i	i	i	i	nt	nt	nt
COc1ccc(CC(=O)Nc2nc(C)cs2)cc1OC	i	3.9	i	i	i	i	12824	i	3836
CNc1nc(C)c(C(=O)OCC(=O)OC)s1	nt	9.4	i	i	nt	i	13828	i	i
CCOc1cccc(-c2nnc3n2N=C(c2cc(OC)ccc2OC)CS3)c1	i	17	i	nt	i	nt	13520	nt	10932
CNC(=O)c1cc(C)c(-c2ccccc2)s1	i	i	i	i	i	i	nt	nt	nt
CC(=O)Nc1ccc(C2NC(=O)c3ccccc3O2)cc1 (stereo not given)	i	3.1	i	i	i	i	i	i	i
COc1ccc(-c2nc(CSCC(=O)N3CCc4ccccc4C3)c(C)o2)cc1OC	i	7.8	i	i	i	i	i	i	3652
Nc1nc(N2CCN(C/C=C/c3ccccc3)CC2)nc2ccccc12	i	i	i	i	i	i	nt	nt	nt
CNc1nc(C)c(C(=O)OCc2ccccc2)s1	i	18	i	i	i	i	16572	i	4872
COc1ccc(Cl)cc1-n1c(=S)sc2c(=O)[nH]c(SCC(=O)NCC3CCCO3)nc21 (stereo not given)	i	i	i	nt	i	nt	nt	nt	nt
Cc1ccc(C)c(/C(O)=C2\C(=O)C(=O)N(CCCN(C)C)C2c2cccnc2)c1 (stereo not given)	i	i	i	nt	i	nt	nt	nt	nt
Nc1cccc(C(=O)O)c1	i	i	i	i	i	i	nt	nt	nt
O=C(CCCn1c(=O)oc2ccccc21)N1CCc2ccccc2C1	i	i	i	nt	i	nt	nt	nt	nt
COc1cc(C2N(c3ccc(Cl)cc3)C(=O)C3CCCN32)cc(OC)c1OC (stereo not given)	i	i	i	i	i	i	nt	nt	nt
O=C(CSc1c2c(nc3ccc(Cl)cc13)CCCC2)N1CCN(C(=O)c2ccco2)CC1	i	nt	i	i	i	i	nt	nt	nt
Cc1noc(NS(=O)(=O)c2ccc(N3Cc4ccccc4C3=O)cc2)c1C	i	6.6	i	nt	i	nt	15188	i	2956
